Most compounds without a hit are left out; they make up all but 3.5% or so of the library.
HIV Env fusion: inhibitors of HIV-1 Env-driven cell-cell fusion, primary screen, HeLa-JRFL effector, CEM21 target cells, luciferase; hit rate 1.1% among 360,000; inhibition, % at 12.3 µM;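 active = mean replicate inhibition score of at least 50 and every replicate individually at or above 50; inconclusive = only one of the two criteria met; inactive = mean below 50 and not all replicates reaching 50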
PglD inh: C. jejuni PglD acetyltransferase inhibitors, primary screen, biochemical, DTNB colorimetric, single point; inhibition, % at 12.5 µM; UDP-N-acetylbacillosamine N-acetyltransferase PglD (Campylobacter jejuni); purified PglD enzyme, DTNB colorimetric CoA detection; hit rate 0.098% among 360,000; AID 602405, 2012; in the data active = inhibition above about 16%, passing the limit was not always enough; inconclusive = no clear call, values can overlap the other calls
FN deposit inh: inhibitors of fibronectin matrix deposition, primary screen, AH1F cells, Alexa488-fibronectin fluorescence, plate reader; AH1F fibroblasts, overnight; inhibition, % at 12.6 µM; hit rate 0.086% among 350,000; AID 743247, 2014;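 active = mean inhibition across replicates of 30% or more, regardless of how many single replicates reach that level; inconclusive = mean under 30% yet at least half of replicates reach 30%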
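Schedule: 1 h cell adhesion before compound, then overnight fibronectin incubation; test system: AH1F fibroblast monolayer depositing Alexa488-labelled fibronectin into matrix; quantity: 10000 AH1F cells per well; probe or stimulus: fluorescent fibronectin at 24 nM final; signal: fluorescence, ex 485 nm, em 525 nm; evaluation: percent inhibition as loss of matrix-bound fibronectin fluorescence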
rRNA inh HTS: reduced GFP signal of wild-type E. coli, primary screen, bacterial rRNA inhibitor project, GFP/RFP fluorescence, OD600, single point; GFP signal change (wild-type ribosome), % (concentration not given with the values); AID 720706, 2013; hit rate 1.6% among 350,000; E. coli WT GFP vs humanized-ribosome RFP mutants, 24 h; hits give low values; DMSO median 0, no signal -100;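 active = significant combined selectivity score with lowered wild-type GFP, culture density cut under 30%, mutant RFP and density less affected; inactive = any of these conditions unmet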
PGC1a acetyl inh: inhibitors of PGC1a acetylation signal, primary screen, cell-based, U2OS, AlphaScreen, inhibitor mode | hit rate 0.17% among 350,000 | inhibition, % at 15.6 µM | AID 651687, 2012 | AlphaScreen anti-acetyl-lysine; with virally co-expressed GCN5 acetyltransferase;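 active = every replicate shows inhibition of at least 40%; inconclusive = mean inhibition at least 40% but some replicate below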
DENV2 CPE: inhibitors of DENV2 cytopathic effect, primary screen, cell-based, plate reader, single concentration | DENV2-infected cells, cytopathic effect rescue | CPE inhibition, % at 9.99 µM | hit rate 1.7% among 350,000 | AID 651640, 2012; in the data active = CPE inhibition above about 20%, passing the limit was not always enough; inconclusive = no clear call, values can overlap the other calls; tested in BHK-21 cells
Hits are given with their value; i = inactive; ? = inconclusive; nt = not tested or not shown; ! = not active in a repeat.

SMILES	HIV Env fusion	PglD inh	FN deposit inh	rRNA inh HTS	PGC1a acetyl inh	DENV2 CPE
CC(C)C#Cc1ccc2c(c1)O[C@@H](CN(C)C(=O)CC1CC1)[C@H](C)CN([C@H](C)CO)S2(=O)=O	i	i	i	i	i	i
Cc1cccc(C)c1NC(=O)C(c1ccccc1)n1c(=O)c(-c2cc3ccccc3[nH]2)nc2ccccc21 (stereo not drawn)	i	nt	i	i	nt	i
Cc1ccc2c(CC(=O)N3CCN(S(=O)(=O)c4cccs4)CC3)coc2c1	nt	i	nt	nt	i	nt
Cc1ccc(/C=N\Nc2cn[nH]c(=O)c2Cl)cc1	i	i	i	nt	i	nt
COc1ccc2c3c([nH]c2c1)[C@H](CO)N(C(=O)Nc1c(C)noc1C)CC31CCN(CC2CC2)CC1	nt	nt	nt	i	nt	42
Cc1ccc(S(=O)(=O)N[C@H]2CC[C@H](CC(=O)NCc3ccncn3)O[C@H]2CO)cc1	i	i	i	i	i	i
O=C1c2ccccc2C(=O)N1CCCc1c[nH]c2ccccc12	i	i	nt	nt	i	nt
CO[C@@H]1CN(C)C(=O)c2ccc(NC(=O)c3ccccc3F)cc2OC[C@@H](C)N(CC2CC2)C[C@@H]1C	i	i	i	i	i	i
Cc1n[nH]c(C)c1Sc1ccccc1[N+](=O)[O-]	i	nt	i	-34	i	i
CC#CC[N+](C)(C)CCCCCCCCCCCC	62	i	i	i	nt	i
COc1ccc(CCNC(=O)CSC2=NS(=O)(=O)c3ccccc3N2)cc1OC	i	i	i	i	i	82
CC(C)CN(C(=O)c1cc(Cl)nc2ccccc12)c1c(N)n(Cc2ccccc2)c(=O)[nH]c1=O	i	i	i	i	nt	56
CC(C)CCN(N=O)[C@@H](Cc1ccccc1)CN(N=O)[C@@H](Cc1ccccc1)CN(C)N=O	92.7	i	i	i	nt	?
C[C@H](NC(=O)C[C@H]1CC[C@H]2[C@@H](COC[C@@H](O)CN2C(=O)Nc2cc(Cl)cc(Cl)c2)O1)c1ccccc1	nt	i	i	i	i	22.9
CCCN(C)C[C@@H]1OCCCC[C@H](C)Oc2ccc(N(C)C)cc2C(=O)N([C@H](C)CO)C[C@@H]1C	i	i	nt	i	i	69
C[C@H]1CN([C@@H](C)CO)C(=O)c2c(c3ccccc3n2C)-c2ccccc2CO[C@@H]1CN(C)C(=O)Nc1ccc(F)cc1	i	i	i	i	i	i
CN(C)C(=O)c1ccc(-c2ccc3c(c2)[C@H]2[C@H](CCN2C(=O)c2ccccn2)[C@H](CO)N3)cc1	nt	i	i	i	i	26
O=C(c1ccc(F)cc1)N1CC[C@@H]2[C@H](CO)Nc3ccc(-c4ccccc4F)cc3[C@@H]21	nt	i	i	i	i	?
COCC(C)n1c(C)cc(C(=O)CSc2nnnn2-c2ccc(O)cc2)c1C (stereo not drawn)	i	i	i	-28.5	i	i
C[C@@H]1CN([C@H](C)CO)C(=O)Cc2cc(NC(=O)c3ccncc3)ccc2O[C@H]1CN(C)C(=O)Nc1ccc(C(F)(F)F)cc1	i	i	nt	i	i	23
COCC(=O)N1[C@H](CO)[C@H]2c3ccccc3N(C(=O)c3ccncc3)C[C@H]21	nt	i	nt	i	i	i
O=C(Cc1ccccc1)N[C@@H]1CC[C@@H](CC(=O)N2CCCCC2)O[C@@H]1CO	i	i	i	i	i	i
O=C(C1CCC1)N1C[C@H]2[C@@H](c3ccccc31)[C@H](CO)N2C(=O)Cc1ccccn1	nt	i	i	i	i	33
COc1ccc(NC(=O)N(C)C[C@@H]2OCCCC[C@@H](C)Oc3ccc(NC(=O)c4ccncc4)cc3C(=O)N([C@H](C)CO)C[C@H]2C)cc1	i	i	i	i	i	20
CN1C(C(=O)Nc2cccc(O)c2)=CC(c2cccs2)=NS1(=O)=O	i	i	i	i	i	i

Bioassay records (PubChem BioAssay)
